# Data as given in ChEMBL document CHEMBL1153602, “Photochemical electrocyclisation of 3-vinylindoles to pyrido[2,3-a]-, pyrido[4,3-a]- and thieno[2,3-a]-carbazoles: design, synthesis, DNA binding and antitumor cell cytotoxicity” (2009).
# Activity calls are given as the source filed them. The rule behind the calls is not given here.
# Experiments:
# [1] = system: Nucleic Acid; assay: Binding affinity to poly(dA).poly(dT) duplex DNA assessed as change in thermal melting temperature at compound to DNA ratio of 0.25 by UV-vis spectroscopy; type: nucleic-acid assay
# [2] = system: Nucleic Acid; assay: Binding affinity to pBS 117bp DNA by DnaseI footprinting assay; type: nucleic-acid assay
# Summary of the method: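 Ligand and fragment were pre-incubated 15 min at 37 °C, then digested with DNase I at 0.001 unit/ml in 20 mM NaCl, 2 mM MgCl2, 2 mM MnCl2, pH 7.3. Products were resolved on a denaturing 8% polyacrylamide/8 M urea gel, with a G-track marker.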
# [3] = system: Calf thymus DNA; assay: Binding affinity to calf thymus DNA assessed as change in melting temperature at a compound to DNA molar ratio of 0.5 by UV-vis spectroscopy; type: nucleic-acid assay; conditions: Bos taurus
# Summary of the method: (§1)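 UV absorbance of DNA at 260 nm recorded every minute from 20 to 100 °C, ramping 1 °C/min in a thermostated quartz cell. Tm is taken as the midpoint of the hyperchromic transition. ΔTm = Tm(DNA+drug) − Tm(DNA alone). Calf-thymus DNA or poly(dAdT)2 was used at DNA/drug ratios from 0.1 to 1.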
# [4] = system: Calf thymus DNA; assay: Binding affinity to calf thymus DNA assessed as change in melting temperature at a compound to DNA molar ratio of 0.25 by UV-vis spectroscopy; type: nucleic-acid assay; conditions: Bos taurus; summary of the method: as §1
# [5] = system: HT-29; assay: Growth inhibition of human HT-29 cells by MTS assay; type: functional
# Summary of the method: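 HT-29 cells, 3×10^3 per well, were seeded 24 h before treatment with compound at 1 nM–100 µM, run as 3 series of duplicate or triplicate points. After 72 h at 37 °C, MTS tetrazolium was added for 2 h and absorbance read at 492 nm. GC50 is the concentration halving cell number versus untreated control wells.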
# [6] = system: Calf thymus DNA; assay: Binding affinity to calf thymus DNA assessed as quenching constant up 80 uM by fluorescence spectroscopy; type: nucleic-acid assay; conditions: Bos taurus
# Summary of the method: (§2)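 Drug at a fixed 20 µM in 1 ml BPE buffer in a 10 mm quartz cuvette, titrated with CT-DNA at 10–200 µM base pairs. Excitation was set at each compound's own wavelength (276–319 nm). Constants came from Stern–Volmer plots of F0/F against CT-DNA concentration, with the slope taken as Ksv.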
# [7] = system: Calf thymus DNA; assay: Binding affinity to calf thymus DNA assessed as change in melting temperature at a compound to DNA molar ratio of 0.1 by UV-vis spectroscopy; type: nucleic-acid assay; conditions: Bos taurus; summary of the method: as §1
# [8] = system: Calf thymus DNA; assay: Binding affinity to calf thymus DNA assessed as change in melting temperature at a compound to DNA molar ratio of 1 by UV-vis spectroscopy; type: nucleic-acid assay; conditions: Bos taurus; summary of the method: as §1
# [9] = system: Nucleic Acid; assay: Binding affinity to poly(dA).poly(dT) duplex DNA assessed as change in thermal melting temperature at compound to DNA ratio of 0.1 by UV-vis spectroscopy; type: nucleic-acid assay
# [10] = system: Nucleic Acid; assay: Binding affinity to poly(dA).poly(dT) duplex DNA assessed as change in thermal melting temperature at compound to DNA ratio of 0.5 by UV-vis spectroscopy; type: nucleic-acid assay
# [11] = system: Nucleic Acid; assay: Binding affinity to poly(dA).poly(dT) duplex DNA assessed as change in thermal melting temperature at compound to DNA ratio of 1 by UV-vis spectroscopy; type: nucleic-acid assay
# [12] = system: HT-29; assay: Cell cycle arrest in human HT-29 cells assessed as accumulation at G2/M phase after 24 hrs using PI staining by flow cytometry; type: functional, cell-based
# Summary of the method: (§3)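 HT-29 cells, 3×10^5 per sample in exponential growth, were exposed to graded drug concentrations for 24 h. Cells were then trypsinised, fixed in 70% ethanol and stained 30 min in the dark with propidium iodide (50 µg/ml) plus RNase (100 µg/ml). DNA content was measured by flow cytometry, quantifying cell-cycle phases and the sub-G1 fraction.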
# [13] = system: Calf thymus DNA; assay: Binding affinity to calf thymus DNA assessed as positive dichroic signal at phosphate/drug ratio of 4.8 by circular dichroism spectra; type: nucleic-acid assay; conditions: Bos taurus
# Summary of the method: (§4)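 Circular dichroism of drug at […] in 1 ml of 1 mM sodium cacodylate, pH 7.0, with or without CT-DNA at 10–200 µM. Phosphate/compound ratio ran from 0.4 to 8. The induced CD signal in the ligand absorption region was recorded.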
# [14] = system: HT-29; assay: Cell cycle arrest in human HT-29 cells assessed as accumulation at S phase after 24 hrs using PI staining by flow cytometry; type: functional, cell-based; summary of the method: as §3
# [15] = system: Calf thymus DNA; assay: Binding affinity to calf thymus DNA assessed as negative dichroic signal at phosphate/drug ratio by circular dichroism spectra; type: nucleic-acid assay; conditions: Bos taurus; summary of the method: as §4
# [16] = system: Calf thymus DNA; assay: Binding affinity to calf thymus DNA assessed as positive dichroic signal at phosphate/drug ratio by circular dichroism spectra; type: nucleic-acid assay; conditions: Bos taurus; summary of the method: as §4
# [17] = system: Calf thymus DNA; assay: Binding affinity to calf thymus DNA assessed as quenching constant by fluorescence spectroscopy; type: nucleic-acid assay; conditions: Bos taurus; summary of the method: as §2
# [18] = system: Calf thymus DNA; assay: Binding affinity to calf thymus DNA assessed as positive dichroic signal at phosphate/drug ratio of 1.2 by circular dichroism spectra; type: nucleic-acid assay; conditions: Bos taurus; summary of the method: as §4
ΔTm [1],Activity [2],ΔTm [3],ΔTm [4],GI50 [5],KSV [6],ΔTm [7],ΔTm [8],ΔTm [9],ΔTm [10],ΔTm [11],Activity [13],Activity [15],Activity [16],KSV [17],Activity [18],SMILES,Activity [12],Activity [14]
11.9 °C,Active,4.4 °C,1.5 °C,10.8 µM,2.65 ×10⁴ /M,0 °C,5.8 °C,5.9 °C,16.4 °C,20.9 °C,–,–,–,–,–,CN(C)CCCNC(=O)c1cc2c3ccccc3[nH]c2c2sccc12,–,–
17.6 °C,Active,10.4 °C,5 °C,4.49 µM,–,2.6 °C,13.8 °C,9.7 °C,23.6 °C,29.8 °C,Active,–,–,–,–,CN(C)CCCNC(=O)c1cc2c3cccc(Cl)c3[nH]c2c2ncccc12,Active,–
18.9 °C,Active,11.2 °C,7.9 °C,1.08 µM,–,5.3 °C,15.1 °C,11.6 °C,24.7 °C,29.6 °C,–,Active,Active,6.72 ×10³ /M,–,CN(C)CCNC(=O)c1cc2c3cc(Cl)ccc3[nH]c2c2ccncc12,–,Active
6.2 °C,Active,5.1 °C,1.5 °C,14 µM,–,1.1 °C,7.9 °C,2.8 °C,13.6 °C,8.8 °C,–,–,–,–,Active,CN(C)CCNC(=O)c1cc2c3cccc(Cl)c3[nH]c2c2ncccc12,Active,–
